CHOP inhibitor = inhibitors of CHOP induction in ER stress response; CHO-K1 CHOP-promoter luciferase, tunicamycin-induced, 15-18 h; inhibition, % at 10 µM; 220,000 compounds, 3.8% hits;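 active = compounds that reduced the stress-induced luciferase reporter signal by more than about 70% of percent inhibition, limit read from the data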;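 also: 0% = tunicamycin plus vehicle and 100% = wells without tunicamycin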
XBP1 UPR activ = adaptive UPR (XBP1) activation; CHO-XBP1 luciferase reporter, IRE1-XBP1 UPR activation, luminescence; percent of tunicamycin response, DMSO as zero; activation, % at 20 µM; 330,000 compounds, 0.33% hits; AID 463104;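 active = versus positive control, 20 µM dose yields 30% or more activation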;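 also: 100% = tunicamycin at 10 µg/mL and 0% = DMSO only wells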
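Material: CHO-XBP1 cells stably carrying IRE1-XBP1-driven luciferase reporter / Amount: 1000 cells per well / Compound: 20 µM, 1% DMSO / Times: 6 h treatment, 37 °C / Detection: luciferase luminescence / Measure: % activation of reporter signal versus tunicamycin and DMSO controls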
VLA-4 inh = inhibition in a human VLA-4 binding assay | VLA-4 expressing cells, ligand binding flow cytometry | inhibition, % (about 7 µM as worked out from the volumes in the protocol) | 330,000 compounds, 0.2% hits | AID 2557; in the data active = inhibition above about 50%
UPR CHOP act = activators of apoptotic arm of unfolded protein response (CHOP); CHO-CHOP luciferase reporter, UPR activation, luminescence; percent of tunicamycin response over DMSO baseline; activation, % at 10 µM; 330,000 compounds, 0.34% hits;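 active = at 10 µM dose, activation of 40% or more, normalized to positive control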;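 also: 100% = tunicamycin at 10 µg/mL and 0% = DMSO alone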
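Test system: CHO CHOP reporter cells. Input: 500 CHO-CHOP cells per well. Medium: F12 with 10% FBS. Technique: luciferase luminescence. Measure: percent activation relative to tunicamycin control. Dosing: 10 µM compound, 0.5% DMSO. Timing: 16-18 h cell attachment, then 6 h compound exposure, 37 °C.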
Beta2AR agonist = agonists of human beta-2 adrenergic receptor inducing internalization; P07550; Am2.2-beta2AR cells, FAP receptor internalization, flow cytometry; response, % (concentration not given with the values); 340,000 compounds, 0.43% hits; AID 504454;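 active = response above a set limit, near 3 SD of response in nonfluorescent compounds, cut at about 42% in these data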
Target sequence (P07550 whole entry, looked up): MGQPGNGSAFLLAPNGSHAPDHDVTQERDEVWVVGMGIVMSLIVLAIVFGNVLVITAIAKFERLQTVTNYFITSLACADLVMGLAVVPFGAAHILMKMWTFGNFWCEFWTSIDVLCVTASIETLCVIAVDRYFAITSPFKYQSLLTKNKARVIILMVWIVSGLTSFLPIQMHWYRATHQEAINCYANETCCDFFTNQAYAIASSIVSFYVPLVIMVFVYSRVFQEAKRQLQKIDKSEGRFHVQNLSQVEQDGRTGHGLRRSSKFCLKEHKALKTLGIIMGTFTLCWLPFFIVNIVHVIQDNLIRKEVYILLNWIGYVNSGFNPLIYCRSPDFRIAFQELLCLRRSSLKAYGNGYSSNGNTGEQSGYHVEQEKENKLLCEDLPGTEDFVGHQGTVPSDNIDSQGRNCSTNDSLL
B2AR ag CP1 = activates human beta-2 adrenergic receptor; AID 540358; percent response (surface receptor), % at 10 µM; Am2.2-beta2AR cells, FAP surface receptor, flow cytometry; stronger effect = lower value; 1,100 compounds, 25% hits; shares compounds with Beta2AR agonist;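 active = surface receptor percent response at or below 58%, roughly 3 SD from nonfluorescent compounds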
B2AR FAP counter = counter-screen for beta-2AR agonists: fluorescence in Am2.2 cells; shares compounds with Beta2AR agonist; FAP fluorogen flow cytometry, fluorescence counterscreen; stronger effect = lower value; calls only at 10 µM; 1,100 tested, under 10 active; AID 588765;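 active = percent response below a set limit in fluorescence channel 1 and below 50% in channel 8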
Numbers without * were called inactive; i = inactive; / = no result given; ! = not active in a repeat. Many of the other results were omitted from the sample, so hits are more common in it than they were.

SMILES	CHOP inhibitor	XBP1 UPR activ	VLA-4 inh	UPR CHOP act	Beta2AR agonist	B2AR ag CP1	B2AR FAP counter
CCCCN(CCCC)c1nc2ccccc2nc1NS(=O)(=O)c1ccc(NC(C)=O)cc1	87.6*	-2.4	14.7	-1.3	118.7*	27.6*	i
COc1ccc(COc2cccc(C=O)c2)cc1	/	-2.2	-0.2	-0.8	24.4	/	/
CC(=O)Nc1ccc(S(=O)(=O)Nc2nc3ccccc3nc2Nc2ccc(N)cc2)cc1	15.7	-0.3	-8.5	-0.1	3.9	/	/
CCOC(=O)c1ccc(S(=O)(=O)N2CCN(C3CC(=O)N(c4ccc(OC)cc4)C3=O)CC2)cc1 (stereo not drawn)	/	/	/	/	52.3*	106.3	i
COc1ccc(S(=O)(=O)Nc2ccc(CC#N)cc2)cc1	1.5	0.3	1.7	0.7	-13.5	/	/
COc1ccc(C)cc1S(=O)(=O)N(C)CC(=O)N1CCN(c2ccccc2)CC1	18.4	-2.8	10.9	-0.9	-5.9	103.8	i
CCCCC1CCC(C(=O)N(CCOC)c2c(N)n(CC(C)C)c(=O)[nH]c2=O)CC1 (stereo not drawn)	/	-0.8	-20.7	1.7	-0.2	/	/
CC(=O)Nc1ccc(S(=O)(=O)N(Cc2ccco2)Cc2cc3ccccc3[nH]c2=O)cc1	/	-7.3	-5.7	-1.5	106.3*	23.5*	i
C=CCn1c(=O)[nH]c2cc(C(=O)N3CCN(c4cccc(Cl)c4)CC3)ccc2c1=O	60.1	2.4	-9.6	-1.7	4.6	/	/
CCOC(=O)c1cc(-c2ccccc2C)nn1CC1CC(c2cccnc2)=NO1 (stereo not drawn)	/	2.5	10.8	-0.7	-9.0	/	/
Cc1ccc(N(C)S(=O)(=O)c2cc(-c3cnc(C4CC4)o3)ccc2C)cc1	/	-3.1	-102.0	0.7	103.5*	1.5*	i
COc1ccc(C(=O)NCC(=O)OCC(=O)Nc2cc(OC)ccc2OC)cc1	10.3	1.8	18.7	1.2	64.5*	102.5	i
Cc1nn(Cc2ccccc2)c(C)c1C(=O)NCC(c1cccs1)N1CCOCC1 (stereo not drawn)	/	-3.6	4.6	1.2	62.9*	108.6	i
c1ccc(-c2nnc(SCc3nc4ccccc4[nH]3)n2Cc2ccco2)cc1	20.5	0.3	-10.3	-2.0	-11.9	137.6	i
Cc1ccc(Cn2c(=N)n(CC(=O)c3ccccc3)c3ccccc32)cc1	59.4	-1.7	12.3	1.2	58.2*	86.3	i
O=C(COc1ccc(S(=O)(=O)N2CCOCC2)cc1)Nc1ccccc1C(F)(F)F	3.5	-1.7	-7.6	-0.4	-6.7	112.3	i
COc1ccccc1N1CCN(C(=O)CN(C)S(=O)(=O)c2cc(C)ccc2OC)CC1	1.2	-3.5	0.1	1.1	1.3	139.3	i
CC1CCCN(c2ccc([N+](=O)[O-])cc2C(=O)c2ccccc2)C1 (stereo not drawn)	34.4	9.9	14.2	0.6	42.3*	48.6*	i
COc1cc(C(C)=O)ccc1OCC(O)CNCC(O)c1ccccc1 (stereo not drawn)	/	3.1	0.0	-1.2	-9.2	108.8	i
CCOC(=O)c1c(C)nc2sc3c(c2c1-c1ccc(OC)cc1)NC(c1ccccc1)NC3=O (stereo not drawn)	45.8	0.2	12.2	-0.4	6.8	/	/
COc1ccccc1OCCCC(=O)Nc1nccs1	16.7	0.8	5.3	-0.9	75.7*	59.1	i
COc1ccc(-c2nn(-c3ccccc3)cc2C(=O)Nc2nccs2)cc1	23.3	-2.4	0.0	3.5	42.9*	153.8	i
Cc1cc(C)c2c(CC(=O)NC(C)C)coc2c1	10.6	-0.3	5.2	1.3	3.6	/	/
COc1ccc(-c2oc(=O)c3cc(OC)c(OC)cc3c2-c2ccc3c(c2)OCO3)cc1	/	1.9	-21.0	4.6	-3.9	/	/
CCN(CC)c1nc(SCCOC(=O)Nc2ccccc2)nc(N(CC)CC)n1	58.6	3.9	23.5	0.1	43.9*	105.8	i
SMILES	CHOP inhibitor	XBP1 UPR activ	VLA-4 inh	UPR CHOP act	Beta2AR agonist	B2AR ag CP1	B2AR FAP counter
Cc1ccc(-c2nc(NC(=O)c3cc(C(C)(C)C)nn3C)sc2C)cc1Cl	9.1	5.4	-15.6	-1.3	10.1	96.8	i
CC(=O)c1cccc(N=c2scc(-c3ccc(S(=O)(=O)N4CCOCC4)cc3)n2CCO)c1	54.2	-1.6	-21.0	5.8	103.7*	116.7	i
COC(=O)CSc1nnc(Cc2cc(=O)[nH]c(=O)[nH]2)n1-c1cccc(OC)c1	-4.2	-0.4	12.8	0.3	3.9	/	/
Cc1ccc(-c2noc(CSc3nnc(Cc4cccs4)n3-c3ccccc3)n2)cc1	61.0	-2.6	-8.4	-0.4	0.5	/	/
COc1ccc(Cl)c2sc(N(CCN(C)C)C(=O)c3ccc4c(c3)OCCO4)nc12	/	2.0	38.2	0.1	44.3*	127.9	i
CCC(CC)C(=O)Nc1cc(OC)c(OC)cc1C(=O)O	32.6	-1.3	2.7	0.4	92.4*	98.6	i
COC1=C(OC)C(=O)C(CCCCCCCCCCO)=C(C)C1=O	-27.6	/	/	/	/	/	/
Cc1ccc(C(=O)NCC(c2ccc(F)cc2)N2CCOCC2)cc1S(=O)(=O)N1CCOCC1 (stereo not drawn)	/	/	/	/	2.3	/	/
NC(=O)C1CCN(c2ncc(C(F)(F)F)cc2Cl)CC1	7.4	1.3	6.2	-1.4	0.5	/	/
O=c1c(-c2ccc(O)cc2)coc2cc(O)cc(O)c12	-14.0	3.4	-215.0	1.3	0.8	/	/
COc1ccc(OC)c(NS(=O)(=O)c2ccc(SC)cc2)c1	/	-5.7	-4.9	-1.4	-7.0	/	/
N#CC1=C(N)OC2=C(CCc3ccccc32)C1c1ccccc1 (stereo not drawn)	100.5*	25.6	14.6	4.5	42.8*	28.4*	i
CCCn1c(N)c(C(=O)CSc2nc(N)cc(=O)[nH]2)c(=O)n(C)c1=O	/	-1.5	8.2	-0.2	6.1	/	/
CCn1c(SCC(=O)N2CCCC2)nnc1-c1ccc(N)cc1	25.0	-2.0	-15.0	-4.2	86.0*	6.8*	i
CC(C)(NC(=O)NC(CO)c1ccccc1)c1cccc(C(C)(C)NC(=O)NC(CO)c2ccccc2)c1 (stereo not drawn)	/	-3.0	5.7	-1.3	-8.3	109.6	i
CC(C)Oc1cccc(C(=O)Nc2ccc(NC(=O)c3ccco3)cc2)c1	26.8	1.0	8.9	-0.9	-9.8	147.8	i
CN(C(=O)c1ccc(NC(=O)Cc2cccc(NC(=O)C3CCN(C(=O)C4CCCC4)CC3)c2)cc1)C1CCCC1	/	3.0	3.9	-1.2	47.3*	82.0	i
COCCN(C(=O)CSc1nnc(-c2ccco2)n1C)c1c(N)n(CC(C)C)c(=O)[nH]c1=O	/	1.6	0.0	1.2	-3.9	/	/
CN(C(=O)c1ccc(NC(=O)Cc2cccc(NC(=O)C3CCN(C(=O)C4CCCCC4)CC3)c2)cc1)C1CC1	/	/	/	/	-3.5	115.3	i

Source: PubChem BioAssay (several laboratories)
